pIC50: −log10 of the molar value. Activity calls are given as the source filed them. No cut-off for these calls is given here.
Legend:
[1] = system: Trypanosoma brucei rhodesiense; assay: Trypanocidal activity against bloodstream form of Trypanosoma brucei rhodesiense STIB900 infected in NMRI mouse assessed as decrease in parasitemia at 5 mg/kg, ip qd administered for 4 days measured once per week until 60 days by microscopic analysis; type: functional, organism-based; design: dose 5 mg/kg
How it was run: (§1)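 Mice infected with T. b. rhodesiense STIB900 received one dose daily for 4 consecutive days, 4 mice per group. Diamidines were given intraperitoneally and prodrugs orally. The primary endpoint was cures per group: a mouse counted as cured if it survived 60 days post-infection without parasitemia relapse.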

[2] = system: Trypanosoma brucei rhodesiense; assay: Trypanocidal activity against bloodstream form of Trypanosoma brucei rhodesiense STIB900 infected in NMRI mouse assessed as mean survival days at 5 mg/kg, ip qd administered for 4 days; type: functional
How it was run: (§2)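 Mice infected with T. b. rhodesiense STIB900 (acute model) dosed once daily for 4 consecutive days, ip (diamidines) or oral (prodrugs). Cure means survival to 60 days post infection without parasitemia relapse. Mean survival days post infection are averaged over all mice, with cured mice counted as >60 days.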

[3] = system: Trypanosoma brucei rhodesiense; assay: Trypanocidal activity against bloodstream form of Trypanosoma brucei rhodesiense STIB900 infected in NMRI mouse assessed as mean parasitemia relapse day at 5 mg/kg, ip qd administered for 4 days; type: functional; conditions: route intraperitoneal
How it was run: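 Mice infected with STIB900 received 4 consecutive daily intraperitoneal doses, 4 mice per group. The secondary endpoint was mean relapse day post-infection, which separates weaker compounds; mice surviving 60 days without parasitemia relapse were scored as cured.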

[4] = system: Trypanosoma brucei rhodesiense; assay: Trypanocidal activity against bloodstream form of Trypanosoma brucei rhodesiense STIB900 infected in NMRI mouse assessed as decrease in parasitemia at 25 mg/kg, po qd administered for 4 days measured once per week until 60 days by microscopic analysis; type: functional, organism-based; design: dose 25 mg/kg; how it was run: as §1
[5] = system: Trypanosoma brucei rhodesiense; assay: Trypanocidal activity against bloodstream form of Trypanosoma brucei rhodesiense STIB900 infected in NMRI mouse assessed as mean survival days at 25 mg/kg, po qd administered for 4 days; type: functional; how it was run: as §2
[6] = system: Trypanosoma brucei rhodesiense; assay: Trypanocidal activity against bloodstream form of Trypanosoma brucei rhodesiense STIB900 infected in NMRI mouse assessed as decrease in parasitemia at 20 mg/kg, ip qd administered for 4 days measured once per week until 60 days by microscopic analysis; type: functional, organism-based; design: dose 20 mg/kg; how it was run: as §1
[7] = system: Trypanosoma brucei rhodesiense; assay: Trypanocidal activity against bloodstream form of Trypanosoma brucei rhodesiense STIB900 infected in NMRI mouse assessed as mean survival days at 20 mg/kg, ip qd administered for 4 days; type: functional; conditions: route intraperitoneal; how it was run: as §2
L6 = assay: Cytotoxicity against rat L6 cells assessed as cell viability after 70 hrs by Alamar blue assay; type: cell-based; conditions: L6, 70 h
Plasmodium falciparum = assay: Antiplasmodial activity against chloroquine/pyrimethamine-resistant Plasmodium falciparum K1 infected in human red blood cells assessed as [3H]-hypoxanthine incorporation incubated for 48 hrs prior to [3H]-hypoxanthine addition measured after 24 hrs by liquid scintillation counting analysis; type: functional, organism-based
[8] = system: Trypanosoma brucei rhodesiense; assay: Antitrypanosomal activity against Trypanosoma brucei rhodesiense STIB900 assessed as growth inhibition after 70 hrs by Alamar blue assay; type: functional, organism-based; conditions: STIB900, 70 h
[9] = Selectivity index, ratio of IC50 for rat L6 cells to IC50 for chloroquine/pyrimethamine-resistant Plasmodium falciparum K1 infected in human red blood cells; type: toxicity, cell-based; conditions: read-out: Ratio IC50
How it was run: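 Ratio of IC50 in L6 rat myoblast cytotoxicity assay to IC50 against P. falciparum K1; each IC50 is the mean of two independent assays.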

[10] = Selectivity index, ratio of IC50 for rat L6 cells to IC50 for Trypanosoma brucei rhodesiense STIB900; type: toxicity, cell-based; conditions: read-out: Ratio IC50
How it was run: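 Ratio of IC50 in L6 rat myoblast cytotoxicity assay to IC50 against T. b. rhodesiense STIB900; each IC50 is the mean of two independent assays.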

Compound: Cl.Cl.N=C(N)c1cccc(-c2cc(-c3ccc(C(=N)N)cc3[N+](=O)[O-])no2)c1
- Activity [1]: inactive
- MSD [2]: inactive
- Time [3]: 13 days

Compound: Cl.Cl.N/C(=N\O)c1cccc(-c2cc(-c3cccc(/C(N)=N/O)c3)on2)c1
- Activity [4]: inactive
- MSD [5]: 7.5 days

Compound: Cl.Cl.N/C(=N\O)c1ccc(-c2cc(-c3cc(/C(N)=N/O)ccc3[N+](=O)[O-])no2)cc1
- Activity [4]: inactive
- MSD [5]: 7.25 days

Compound: CO/N=C(\N)c1ccc(-c2cc(-c3cccc(/C(N)=N/OC)c3)no2)cc1.Cl.Cl
- Activity [4]: inactive
- MSD [5]: 8 days

Compound: Cl.Cl.N=C(N)c1ccc(-c2cc(-c3cccc(C(=N)N)c3)no2)cc1
- Activity [6]: inactive
- MSD [7]: >29.25 days

Compound: CO/N=C(\N)c1ccc(-c2cc(-c3ccc(/C(N)=N/OC)cc3OC)on2)cc1.Cl.Cl
- Activity [4]: inactive
- MSD [5]: 15.75 days

Compound: COc1cc(/C(N)=N/O)ccc1-c1cc(-c2cccc(/C(N)=N/O)c2)on1.Cl.Cl
- Activity [4]: inactive
- MSD [5]: 17.5 days

Compound: Cl.Cl.N=C(N)c1cncc(-c2cc(-c3ccc(C(=N)N)nc3)on2)c1
- pIC50 (L6): 5.31
- Activity [1]: inactive
- pIC50 (Plasmodium falciparum): 8.46
- Time [3]: 25.25 days
- pIC50 [8]: 7.62
- selectivity ratio [9]: 1400
- selectivity ratio [10]: 206

Compound: COc1c(/C(N)=N/O)cccc1-c1cc(-c2ccc(/C(N)=N/O)cc2)no1.Cl.Cl
- Activity [4]: inactive
- MSD [5]: 25.75 days

Compound: CO/N=C(\N)c1cccc(-c2cc(-c3ccc(/C(N)=N/OC)cc3OC)on2)c1.Cl.Cl
- Activity [4]: inactive
- MSD [5]: 7.25 days

Compound: COc1cc(C(=N)N)ccc1-c1cc(-c2cccc(C(=N)N)c2)on1.Cl.Cl
- Activity [1]: inactive
- MSD [2]: inactive
- Time [3]: 36.25 days

Compound: COc1ccc(C(=N)N)cc1-c1cc(-c2ccc(C(=N)N)cc2)no1.Cl.Cl
- MSD ([2]; route intraperitoneal): >60 days
- Activity [6]: Active
- MSD [7]: >60 days

Compound: Cl.Cl.Cl.N=C(N)c1ccc(-c2cc(-c3cc(C(=N)N)ccc3Cl)no2)cc1
- Activity [1]: inactive
- MSD [2]: inactive
- Time [3]: 7.75 days

Compound: COc1ccc(C(=N)N)cc1-c1cc(-c2cccc(C(=N)N)c2)no1.Cl.Cl
- MSD [2]: inactive
- Time [3]: 22.3 days

Compound: COc1c(/C(N)=N/O)cccc1-c1cc(-c2cccc(/C(N)=N/O)c2OC)on1.Cl.Cl
- Activity [4]: inactive
- MSD [5]: 6 days

Compound: Cl.Cl.N=C(N)c1ccc(-c2cc(-c3ccc(C(=N)N)nc3)no2)cc1
- pIC50 (L6): 5.60
- pIC50 (Plasmodium falciparum): 9.40
- Time [3]: 25.7 days
- pIC50 [8]: 8.23
- selectivity ratio [9]: 6330
- selectivity ratio [10]: 423

Compound: Cl.Cl.N=C(N)c1ccc(-c2cc(-c3ccc(C(=N)N)nc3)on2)cn1
- pIC50 (L6): 5.61
- pIC50 (Plasmodium falciparum): 9.40
- Time [3]: 24 days
- pIC50 [8]: 8.21
- selectivity ratio [9]: 6650
- selectivity ratio [10]: 398

Compound: COc1cc(C(=N)N)ccc1-c1cc(-c2ccc(C(=N)N)cc2)no1.Cl.Cl
- MSD ([2]; route intraperitoneal): >48.75 days
- MSD [7]: >50.25 days

Compound: COc1ccc(C(=N)N)cc1-c1cc(-c2ccc(C(=N)N)cc2)on1.Cl.Cl
- MSD ([2]; route intraperitoneal): >60 days
- Activity [6]: Active
- MSD [7]: >60 days

Compound: COc1cc(C(=N)N)ccc1-c1cc(-c2cccc(C(=N)N)c2)no1.Cl.Cl
- Activity [1]: inactive
- MSD [2]: inactive
- Time [3]: 18 days

Compound: Cl.Cl.N/C(=N\O)c1ccc(-c2cc(-c3cccc(/C(N)=N/O)c3)no2)cc1
- Activity [4]: inactive
- MSD [5]: 20 days

Compound: Cl.Cl.N=C(N)c1ccc(-c2cc(-c3cncc(C(=N)N)c3)no2)cc1
- pIC50 (L6): 5.36
- pIC50 (Plasmodium falciparum): 8.43
- Time [3]: 15 days
- pIC50 [8]: 7.80
- selectivity ratio [9]: 1170
- selectivity ratio [10]: 270

Compound: COc1cc(/C(N)=N/O)ccc1-c1cc(-c2ccc(/C(N)=N/O)cc2)no1.Cl.Cl
- Activity [4]: inactive
- MSD [5]: 26.25 days

Compound: CO/N=C(\N)c1ccc(-c2cc(-c3cccc(/C(N)=N/OC)c3)on2)cc1.Cl.Cl
- Activity [4]: inactive
- MSD [5]: 31.25 days

Compound: Cl.Cl.Cl.N=C(N)c1ccc(-c2cc(-c3cc(C(=N)N)ccc3Cl)on2)cc1
- Activity [1]: inactive
- MSD [2]: inactive
- Time [3]: 8.75 days

Compound: Cl.Cl.N=C(N)c1cccc(-c2cc(-c3ccc(C(=N)N)cc3[N+](=O)[O-])on2)c1
- Activity [1]: inactive
- MSD [2]: inactive
- Time [3]: 12.25 days

Compound: Cl.Cl.N=C(N)c1ccc(-c2cc(-c3cccc(C(=N)N)c3)on2)cc1
- MSD ([2]; route intraperitoneal): >49.25 days
- MSD [7]: >51.25 days

Compound: Cl.Cl.N=C(N)c1ccc(-c2cc(-c3cc(C(=N)N)ccn3)no2)cc1
- pIC50 (L6): 4.15
- Activity [1]: inactive
- pIC50 (Plasmodium falciparum): 8.30
- Time [3]: 15.5 days
- pIC50 [8]: 7.28
- selectivity ratio [9]: 14200
- selectivity ratio [10]: 1350

Compound: Cl.Cl.Cl.N/C(=N\O)c1cccc(-c2cc(-c3ccc(/C(N)=N/O)cc3Cl)on2)c1
- Activity [4]: inactive
- MSD [5]: 8.5 days

Compound: CO/N=C(\N)c1ccc(-c2cc(-c3ccc(/C(N)=N/OC)cc3Cl)on2)cc1.Cl.Cl.Cl
- Activity [4]: inactive
- MSD [5]: 39 days

Compound: CO/N=C(\N)c1ccc(-c2cc(-c3ccc(/C(N)=N/OC)cc3OC)no2)cc1.Cl.Cl
- Activity [4]: inactive
- MSD [5]: 27 days

Compound: COc1ccc(C(=N)N)cc1-c1cc(-c2cc(C(=N)N)ccc2OC)on1.Cl.Cl
- Activity [1]: inactive
- MSD ([2]; route intraperitoneal): >50 days
- Time [3]: 26 days

Compound: Cl.N=C(N)c1cncc(-c2cc(-c3ccc(C(=N)N)nc3)no2)c1
- pIC50 (L6): 5.68
- MSD ([2]; route intraperitoneal): >60 days
- pIC50 (Plasmodium falciparum): 8.32
- Time [3]: 60 days
- pIC50 [8]: 7.72
- selectivity ratio [9]: 440
- selectivity ratio [10]: 111

Compound: CO/N=C(\N)c1ccc(-c2cc(-c3cc(/C(N)=N/OC)ccc3[N+](=O)[O-])no2)cc1.Cl.Cl
- Activity [4]: inactive
- MSD [5]: 13.5 days

Compound: Cl.Cl.N=C(N)c1cccc(-c2cc(-c3cccc(C(=N)N)c3)on2)c1
- Activity [1]: inactive
- MSD ([2]; route intraperitoneal): 21.75 days
- MSD [7]: >58 days

Compound: COc1ccc(/C(N)=N/O)cc1-c1cc(-c2ccc(/C(N)=N/O)cc2)on1.Cl.Cl
- Activity [4]: inactive
- MSD [5]: 18.25 days

Compound: Cl.Cl.N=C(N)c1ccc(-c2cc(-c3cccc(C(=N)N)c3)on2)nc1
- pIC50 (L6): 3.92
- MSD ([2]; route intraperitoneal): >60 days
- pIC50 (Plasmodium falciparum): 8.15
- Time [3]: 53 days
- pIC50 [8]: 7.87
- selectivity ratio [9]: 17400
- selectivity ratio [10]: 8900

Compound: Cl.Cl.N=C(N)c1ccc(-c2cc(-c3cc(C(=N)N)ccc3[N+](=O)[O-])no2)cc1
- Activity [1]: inactive
- MSD ([2]; route intraperitoneal): 29.75 days
- Time [3]: 17 days

From ChEMBL document CHEMBL3102749, “Antiprotozoal activity of dicationic 3,5-diphenylisoxazoles, their prodrugs and aza-analogues” (Bioorg Med Chem, 2014)
